Columns and labels:
Type in all cases: functional, cell-based
A549 = experiment: Antiproliferative activity against human A549 cells incubated for 72 hrs by SRB assay; details: A549, 72 h
MDA-MB-231 = experiment: Antiproliferative activity against human MDA-MB-231 cells incubated for 72 hrs by SRB assay; details: MDA-MB-231, 72 h
MCF7 = experiment: Antiproliferative activity against human MCF7 cells incubated for 72 hrs by SRB assay; details: MCF7, 72 h
In short: (§1)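 Cells in RPMI-1640 with 2 mM L-glutamine, 25 mM HEPES, 10% FBS, streptomycin and penicillin. Seeded at 4,000−12,000 cells per well, then exposed to compound for 72 h. Fixed with 10% trichloroacetic acid, stained with 0.04% SRB, dye taken up in 10 mM Tris base, absorbance read at 515 nm. IC50 is 50% reduction versus untreated cells, from at least three independent experiments run in duplicate.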

KB = experiment: Antiproliferative activity against human KB cells incubated for 72 hrs by SRB assay
[1] = Antiproliferative activity against human KBVIN cells incubated for 72 hrs by SRB assay; in short: as §1

`C=CC(=C)CC[C@]1(C)[C@H](C)C[C@H](OC(=O)/C=C\C=C/CCCCC)[C@@]23C(=C[C@@H](O)C[C@@H]12)[C@@H](OC(C)=O)O[C@H]3OC(C)=O` gave an IC50 (A549) of 4.8 µM, an IC50 (MDA-MB-231) of 5.1 µM and an IC50 (MCF7) of 5.2 µM. For the same compound, the IC50 (KB) was 4.9 µM and the IC50 [1] was 4.8 µM.

Work on `C=CC(=C)CC[C@]1(C)[C@H](C)C[C@H](OC(=O)CCCCCCCCC)[C@@]23C(=C[C@H](O)C[C@@H]12)[C@@H](OC(C)=O)O[C@H]3OC(C)=O` yielded an IC50 (A549) of 4.7 µM, an IC50 (MDA-MB-231) of 5.2 µM and an IC50 (MCF7) of 5 µM. For the same compound, the IC50 (KB) was 5 µM and the IC50 [1] was 4.9 µM.

Compound `C=CC(=C)CC[C@]1(C)[C@H](C)C[C@H](OC(=O)/C=C\C=C/CCCCC)[C@@]23C(=C[C@H](O)C[C@@H]12)[C@@H](OC(C)=O)O[C@H]3OC(C)=O` has an IC50 (A549) of 4.6 µM, an IC50 (MDA-MB-231) of 4.8 µM and an IC50 (MCF7) of 4.8 µM. The IC50 (KB) was 4.8 µM and the IC50 [1] was 4.9 µM.

For `C=CC(=C)CC[C@]1(C)[C@H](C)C[C@H](OC(=O)CCCCCCCCC)[C@@]23C(=CC(=O)C[C@@H]12)[C@@H](OC(C)=O)O[C@H]3OC(C)=O`, the IC50 (A549) was > 10 µM, the IC50 (MDA-MB-231) was > 10 µM and the IC50 (MCF7) was 8.3 µM. It also gave an IC50 (KB) of 5.9 µM and an IC50 [1] of 9.8 µM.

With `C=CC(=C)CC[C@]1(C)[C@H](C)C[C@H](OC(=O)CCCCCCCCC)[C@@]23C(=C[C@@H](O)C[C@@H]12)[C@@H](OC(C)=O)O[C@H]3OC(C)=O` the IC50 (A549) was 5.3 µM, the IC50 (MDA-MB-231) was 5.4 µM and the IC50 (MCF7) was 5.4 µM. The IC50 (KB) was 4.5 µM and the IC50 [1] was 4.8 µM.

`C=CC(=C)CC[C@]1(C)[C@H](C)C[C@H](OC(=O)CCCCCCC)[C@@]23C(=C[C@H](O)C[C@@H]12)[C@@H](OC(C)=O)O[C@H]3OC(C)=O` gave an IC50 (A549) of 4.7 µM, an IC50 (MDA-MB-231) of 5.1 µM and an IC50 (MCF7) of 4.9 µM. The IC50 (KB) was 5 µM and the IC50 [1] was 4.9 µM.

— ChEMBL document CHEMBL4177540, “Corymbulosins D-H, 2-Hydroxy- and 2-Oxo-clerodane Diterpenes from the Bark of Laetia corymbulosa” (J Nat Prod, 2017)
